Only some compounds are listed: those with a hit (about 3.6% of all), similar ones and a draw of the others.
MITF TRPM1 HTS: activators of MITF-driven TRPM1 promoter reporter, primary screen, cell-based, SK-MEL-5, luciferase, single point. SK-MEL-5 TRPM1-promoter luciferase, 24 h; % of positive control, neutral wells = 0. activation, % at 12.5 µM. hit rate 0.75% among 300,000. AID 588334, 2011;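 active = mean activation of at least 80% with every replicate also reaching 80%; inconclusive = mean reaches 80% but some replicate falls short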;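 also: 0% = neutral control wells and 100% = parthenolide positive control wells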
SR-BI DiI inh: inhibitors of SR-BI mediated HDL lipid uptake, primary screen, ldlA[mSR-BI] cells, fluorescence, single point; ldlA[mSR-BI] CHO cells, DiI-HDL uptake fluorescence, 3 h; hit rate 0.96% among 320,000; Scavenger receptor class B member 1 (Mus musculus), Q61009; AID 488896, 2010; inhibition, % at 12.5 µM;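 active = mean replicate inhibition of at least 70% and a set share of replicates each scoring 70 or more; inconclusive = meets just one of the two criteria; inactive = fails both criteria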;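 also: 0% = median of neutral control wells and 100% = median of positive control wells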
Target sequence (Q61009 whole entry, looked up): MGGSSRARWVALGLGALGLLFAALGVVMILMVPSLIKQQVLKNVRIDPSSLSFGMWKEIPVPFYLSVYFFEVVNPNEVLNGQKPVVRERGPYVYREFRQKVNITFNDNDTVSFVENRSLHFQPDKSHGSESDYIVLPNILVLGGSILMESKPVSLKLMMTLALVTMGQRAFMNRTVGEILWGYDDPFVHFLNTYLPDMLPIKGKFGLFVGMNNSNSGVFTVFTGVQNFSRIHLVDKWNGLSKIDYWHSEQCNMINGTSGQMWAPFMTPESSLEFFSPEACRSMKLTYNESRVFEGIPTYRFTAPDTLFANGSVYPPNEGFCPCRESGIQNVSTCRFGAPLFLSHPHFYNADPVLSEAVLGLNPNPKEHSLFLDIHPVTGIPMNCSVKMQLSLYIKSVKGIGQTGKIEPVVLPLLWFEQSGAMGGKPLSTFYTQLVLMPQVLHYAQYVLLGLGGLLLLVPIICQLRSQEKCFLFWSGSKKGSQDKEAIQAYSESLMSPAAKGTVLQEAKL
Wnt act: Wnt/beta-catenin pathway activators, primary screen, cell-based, plate reader, single point | AID 743398, 2014 | activation, % at 9.35 µM | hit rate 1.2% among 300,000 | Wnt/beta-catenin reporter cell assay, activator; in the data active = activation above about 30%, passing the limit was not always enough; inconclusive = no clear call, values can overlap the other calls;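 also: 0% = neutral control wells and 100% = positive control wells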
SR-BI uptake up: activators of SR-BI mediated DiI-HDL uptake, primary screen, ldlA[mSR-BI] CHO cells, DiI fluorescence. AID 504775, 2011. 3 h; 100 = double the neutral-control signal. activation, % at 12.5 µM. hit rate 0.096% among 320,000;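 active = mean replicate activation of at least 60% and every replicate at or above 60%; inconclusive = mean or all-replicate condition met, but not both; inactive = mean below 60% and not all replicates reaching 60%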;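 also: 0% = median plate neutral-control signal and 100% = twice that signal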
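System: LDL receptor-deficient CHO ldlA cells overexpressing murine SR-BI | Timing: 3 h uptake period with compound, 37 °C | Medium: HEPES-buffered (25 mM, pH 7.4) F12 plus 0.5% BSA | Dosing: Single-point compound dose | Signal: Bottom-read fluorescence, 550/595 nm | Read-out: Retained DiI signal reflecting DiI-HDL uptake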
HSF1 activator: HSF-1 activators, primary screen, NIH3T3-HGL cells, MG132 stress, luminescence, single point. activation, % at 9 µM. hit rate 1.7% among 300,000. AID 504408, 2011. NIH3T3-HGL HSF-1 luciferase reporter, 8 h; 100% = twice DMSO control signal;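 active = mean replicate activation of at least 50% with a set share of replicates each reaching 50%; inconclusive = only one of those two conditions met; inactive = mean below 50% and too few replicates reaching it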;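 also: 0% = median of the neutral control wells and 100% = twice that signal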
* = called active by the depositor.

`Cc1cc(NC(=O)CSc2c3c(nc4ccccc24)CCC3)no1` gave MITF TRPM1 HTS -14.1, SR-BI DiI inh 21.7, Wnt act -4.6, SR-BI uptake up -21.7 and HSF1 activator 72.3*.
`O=C(CCCCCNC(=O)N1CCn2c1nc1ccccc12)NCc1ccccc1` gave MITF TRPM1 HTS -4.6, SR-BI DiI inh 14.8, Wnt act -2.7, SR-BI uptake up -14.8 and HSF1 activator 25.1.
`CN(C)c1ccc(-c2ccnc3c2CC(C)(C(=O)Nc2cccc(C(F)(F)F)c2)O3)cc1` (configuration not stated) gave Wnt act -2.5.
`CC1=NN(c2nc(-c3ccc(C)cc3)cs2)C(=O)C1N=Nc1ccccc1O` (configuration not stated) gave MITF TRPM1 HTS -68.2, SR-BI DiI inh 152.2*, Wnt act 2.0, SR-BI uptake up -152.2 and HSF1 activator -31.7.
`Cc1cc(=O)oc2ccc(OCC(=O)N3CCc4ccccc43)cc12` gave MITF TRPM1 HTS 5.1, SR-BI DiI inh 77.6*, SR-BI uptake up -77.6 and HSF1 activator 13.5.
Cc1occc1C(=O)Nc1ccc(OCc2ccccc2)cc1 was read as MITF TRPM1 HTS inconclusive, SR-BI DiI inh 52.9, Wnt act 2.2, SR-BI uptake up -52.9 and HSF1 activator 56.1*.
`COc1ccc(OC)c(CN2CCN(C(=O)c3ccc(S(=O)(=O)Nc4ccccc4F)cc3)CC2)c1` gave MITF TRPM1 HTS -6.8, SR-BI DiI inh 57.7, Wnt act 0.5 and SR-BI uptake up -57.7.
Screening c1ccc(CSc2ncnc3c2oc2ccccc23)cc1 returned MITF TRPM1 HTS 1.8, SR-BI DiI inh 3.1, SR-BI uptake up -3.1 and HSF1 activator 1.2.
Screening Cc1ccc(N=C2NC(=O)/C(=C/c3cccn3C)S2)cc1 returned SR-BI DiI inh 20.8, Wnt act 24.8, SR-BI uptake up -20.8 and HSF1 activator 17.9.
NC1=NC(=O)/C(=C/C=C/c2cccs2)S1 was read as MITF TRPM1 HTS 37.5, SR-BI DiI inh -9.9, Wnt act 36.0*, SR-BI uptake up 9.9 and HSF1 activator 28.1.
`CS(=O)(=O)c1ncc(Cl)c(C(=O)Nc2ccc(N3CCOCC3)cc2)n1` gave MITF TRPM1 HTS -90.1, SR-BI DiI inh -9.0, SR-BI uptake up 9.0 and HSF1 activator 99.7*.
For COc1cc(NC(=O)c2cc(OC)c(OC)c(OC)c2)c2ncccc2c1 the results were SR-BI DiI inh 55.6, Wnt act 1.2 and SR-BI uptake up -55.6.
Screening COc1ccc(NC(=O)c2ccc3c(c2)OCO3)cc1Cl returned MITF TRPM1 HTS 87.6*, SR-BI DiI inh 26.3, SR-BI uptake up -26.3 and HSF1 activator 41.0.
For C=CCNC(=O)c1ccc(-c2cccc([N+](=O)[O-])c2)o1 the results were MITF TRPM1 HTS 51.7, SR-BI DiI inh 22.0, Wnt act 9.0, SR-BI uptake up 13.0 and HSF1 activator 25.9.
`CCOC(=O)N1CCN(C(=O)c2[nH]c(C(F)(F)F)nc2-c2ccccc2)CC1` gave Wnt act -2.3.
O=C(OCC(=O)N1CCCCC1)c1c[nH]c2ccccc12 was read as MITF TRPM1 HTS 94.0*, SR-BI DiI inh -13.4, Wnt act 27.3 and SR-BI uptake up 13.4.
`CCOc1cc2c(cc1O)C(=NOC)CC1C2CCC2(C)C(O)CCC12` (configuration not stated) gave MITF TRPM1 HTS -32.3, SR-BI DiI inh -2.3, Wnt act -18.5 and SR-BI uptake up 2.3.
Screening Cc1cc(C)c2c(N)c(C(=O)Nc3ccc([N+](=O)[O-])cc3)sc2n1 returned MITF TRPM1 HTS 101.3*, SR-BI DiI inh -0.3, Wnt act 16.4, SR-BI uptake up 0.3 and HSF1 activator 1.9.
`Cc1nc2ccc(-c3nc4ccccc4o3)cc2[nH]1` gave MITF TRPM1 HTS 59.4, SR-BI DiI inh 2.8, SR-BI uptake up -2.8 and HSF1 activator 43.7.
For COc1ccc(NC(=O)C[C@H]2C(=O)N(Cc3ccccc3)C[C@@H]2C)cc1 the results were Wnt act 0.1.
For Cc1cc(C)cc(-n2c(C)cc(/C=N\NC(=O)COc3cccc4cccnc34)c2C)c1 the results were MITF TRPM1 HTS 16.3, SR-BI DiI inh 76.5*, Wnt act -2.2, SR-BI uptake up -76.5 and HSF1 activator -1.5.
`CCCCCCC(=O)N(O)C1CC(=O)N(c2ccc(Cl)cc2)C1=O` (configuration not stated) gave SR-BI DiI inh 8.2, Wnt act 51.8*, SR-BI uptake up -8.2 and HSF1 activator 6.3.
CCCCc1cc(=O)oc2cc(OCC(=O)N3CCOCC3)ccc12 was read as MITF TRPM1 HTS -21.5, SR-BI DiI inh 2.5, Wnt act 2.3, SR-BI uptake up -2.5 and HSF1 activator -16.1.
CN(C(=O)CN1CCN(c2cnn(-c3ccccc3)c(=O)c2Cl)CC1)C1CCS(=O)(=O)C1 (configuration not stated) was read as MITF TRPM1 HTS 0.8, SR-BI DiI inh 20.7, Wnt act 43.9* and SR-BI uptake up -20.7.
`CCOc1cc(C(c2c(C)[nH][nH]c2=O)c2c(C)[nH][nH]c2=O)ccc1OCc1ccc([N+](=O)[O-])cc1` gave MITF TRPM1 HTS -10.1, SR-BI DiI inh 8.1, SR-BI uptake up -8.1 and HSF1 activator 128.8*.
`CSc1ccccc1OCc1cc(C(=O)N(C)CCn2nc(C)cc2C)no1` gave MITF TRPM1 HTS 15.4, SR-BI DiI inh 30.3, Wnt act 3.0, SR-BI uptake up -30.3 and HSF1 activator 15.0.
Cc1cc(C)nc(NC(=O)/C=C/c2ccc(Cl)cc2Cl)c1 was read as MITF TRPM1 HTS 88.1*, SR-BI DiI inh 6.5, SR-BI uptake up -6.5 and HSF1 activator 37.9.
For COc1cc(C)ccc1OCc1cc(C(=O)NCCN2CCOCC2)no1 the results were MITF TRPM1 HTS 107.0*, SR-BI DiI inh 7.1, Wnt act 26.0, SR-BI uptake up -7.1 and HSF1 activator 21.7.
For CC1(C(=O)Nc2cccc(Oc3ccccc3)c2)CCN1Cc1ccccc1OC(F)F (configuration not stated) the results were Wnt act -2.7.
For CN1CCN(C(=S)c2ccc(-c3cccc([N+](=O)[O-])c3)o2)CC1 the results were MITF TRPM1 HTS inconclusive, SR-BI DiI inh 50.9, Wnt act inconclusive, SR-BI uptake up -50.9 and HSF1 activator 48.9.
For COC(=O)C[C@@H]1C[C@H]2c3cc(NC(=O)Nc4ccccc4F)ccc3O[C@H]2[C@H](CO)O1 the results were Wnt act 1.5.
CCCCc1ccc(/C=C2/C(=O)ON=C2c2ccccc2)s1 was read as MITF TRPM1 HTS 10.2, SR-BI DiI inh -23.6, SR-BI uptake up 23.6 and HSF1 activator 82.7*.
